The subject of data set [1] is Tg (fli1a: EGFP) zebrafish. Briefly: Zebrafish vascular injury model. In kind it is in vivo. The following applies: for dose relation of the ameliorative effect on vascular injury: different concentrations, PTK787 model. In outline:
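Tg(fli1a:EGFP) embryos at 24 hpf were dechorionated with 1 mg·mL⁻¹ protease E and placed 10 per well, 3 wells per group, in fish water (NaCl/KCl/CaCl2/MgSO4). Groups were vehicle (0.1% DMSO), 0.2 µg·mL⁻¹ PTK787, PTK787 plus 0.2 mg·mL⁻¹ aspirin, and PTK787 plus test compound. Exposure lasted 24 h at 28.5 °C on a 14/10 h light/dark cycle. ISV development was observed and ISV length measured.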

A further data set has as its target T1, T1R2 (Homo sapiens, UniProt Q8TE23).
T1 sequence (Q8TE23 20-839): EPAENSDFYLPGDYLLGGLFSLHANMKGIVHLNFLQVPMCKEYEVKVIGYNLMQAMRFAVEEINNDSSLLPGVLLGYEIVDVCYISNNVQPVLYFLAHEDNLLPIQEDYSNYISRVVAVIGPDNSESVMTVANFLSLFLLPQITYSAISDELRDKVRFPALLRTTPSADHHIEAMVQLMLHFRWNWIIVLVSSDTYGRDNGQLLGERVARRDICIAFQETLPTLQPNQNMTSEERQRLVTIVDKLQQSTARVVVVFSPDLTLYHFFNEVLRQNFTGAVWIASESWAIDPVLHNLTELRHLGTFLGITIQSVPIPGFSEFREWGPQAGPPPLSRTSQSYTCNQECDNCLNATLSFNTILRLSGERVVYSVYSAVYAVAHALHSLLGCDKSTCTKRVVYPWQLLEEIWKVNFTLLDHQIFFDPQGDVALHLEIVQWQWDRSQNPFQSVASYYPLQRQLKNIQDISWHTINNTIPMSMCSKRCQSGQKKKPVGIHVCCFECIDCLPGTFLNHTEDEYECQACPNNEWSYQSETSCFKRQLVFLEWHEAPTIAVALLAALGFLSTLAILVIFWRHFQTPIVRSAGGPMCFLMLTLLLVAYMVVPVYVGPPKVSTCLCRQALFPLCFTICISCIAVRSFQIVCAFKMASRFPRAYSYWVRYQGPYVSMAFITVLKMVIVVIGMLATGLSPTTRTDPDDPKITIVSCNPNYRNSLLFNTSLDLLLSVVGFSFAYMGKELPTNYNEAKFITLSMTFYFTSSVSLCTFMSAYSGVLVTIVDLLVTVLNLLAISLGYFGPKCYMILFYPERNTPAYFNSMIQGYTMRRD
Briefly: T1R2-HEMT biosensor interaction, dissociation constant. In kind it is binding. In outline:
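Recombinant T1R2 and T1R3 proteins (100 μg·mL⁻¹) were immobilised on an AlGaAs/GaAs HEMT chip at 4 °C. Test compounds in 0.5% DMSO were applied at eleven concentrations from 0.1 pmol·L⁻¹ to 1 mmol·L⁻¹. KD was derived by a linear fit of [C]/ΔI against [C], where ΔI is the current change and ΔImax the saturated current change.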

Another data set deals with T2, T1R3 (Homo sapiens, UniProt Q7RTX0).
T2 sequence (Q7RTX0 21-852): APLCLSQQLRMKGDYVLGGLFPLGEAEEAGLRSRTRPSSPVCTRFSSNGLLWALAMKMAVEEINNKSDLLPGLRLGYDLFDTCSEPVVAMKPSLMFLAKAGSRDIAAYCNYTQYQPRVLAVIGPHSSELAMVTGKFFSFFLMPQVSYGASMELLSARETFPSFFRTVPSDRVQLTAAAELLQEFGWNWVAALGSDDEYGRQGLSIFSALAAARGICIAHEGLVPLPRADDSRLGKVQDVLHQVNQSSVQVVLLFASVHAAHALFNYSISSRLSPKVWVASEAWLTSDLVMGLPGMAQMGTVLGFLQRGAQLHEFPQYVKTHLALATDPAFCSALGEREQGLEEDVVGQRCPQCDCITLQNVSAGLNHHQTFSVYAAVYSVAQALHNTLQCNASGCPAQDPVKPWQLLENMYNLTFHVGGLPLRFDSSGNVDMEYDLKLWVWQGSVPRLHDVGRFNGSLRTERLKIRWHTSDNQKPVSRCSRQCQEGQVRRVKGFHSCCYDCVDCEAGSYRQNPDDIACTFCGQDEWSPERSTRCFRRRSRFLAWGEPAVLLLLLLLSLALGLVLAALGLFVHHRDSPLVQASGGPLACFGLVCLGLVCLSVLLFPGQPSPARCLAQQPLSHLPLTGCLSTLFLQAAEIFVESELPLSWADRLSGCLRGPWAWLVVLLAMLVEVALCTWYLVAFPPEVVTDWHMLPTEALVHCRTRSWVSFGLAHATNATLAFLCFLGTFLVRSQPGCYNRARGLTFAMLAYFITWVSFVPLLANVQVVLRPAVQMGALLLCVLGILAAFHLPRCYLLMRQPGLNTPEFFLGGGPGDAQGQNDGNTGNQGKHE
Briefly: T1R3-HEMT biosensor interaction, dissociation constant. In kind it is binding.

The subject of a further data set is Tg (mpx: EGFP) zebrafish. Briefly: Zebrafish immunocompromised model. The class given is in vivo. The conditions noted are these: for immune enhancement (number of neutrophils): compared to the model group.
Setting [2] is: 25 µM·L^−1, with 0.2 µg·mL^−1 PTK787, compared with the model group.

Usually Kd stands for a measure of binding affinity in units of concentration. A higher Kd goes with weaker binding.

For the compound `Clc1ccc(Nc2nnc(Cc3ccncc3)c3ccccc23)cc1` [PTK787, Vatalanib (PTK787) 2HCl, reference compound], the “total length of ISVs” value in data set [1] (0.2 µg·mL^−1, compared with the control group, 24 h exposure) is “significantly reduce”. The teratogenicity result in data set [1] (0.2 µg·mL^−1, zebrafish embryos) is listed as “not teratogenic”.
On to `C=C1CCC[C@]2(C)C=C3OC(=O)C(C)=C3C[C@@H]12` [atractylenolide I], for which, in data set [1] (50 µM·L^−1, with 0.2 µg·mL^−1 PTK787, compared with the model group), the “effect on ISVs” value is “significantly promote ISVs”. Further, the “dose relation of the ameliorative effect on vascular injury” value (from here on “dose relation of the ameliorative effect”) in data set [1] was “dose-dependent effects”. For the same compound, the Kd at T1R2 was determined as 1.06 nM; at T1R3, 0.0882 nM.
Take `COc1ccc(-c2coc3cc(O)ccc3c2=O)cc1O` [calycosin]: the “effect on ISVs” value in data set [1] (setting [2]) is reported as “significantly promote ISVs”. Besides, the “dose relation of the ameliorative effect” value in data set [1] is “stronger at a low dose”. Further, the figures for the dissociation constant (Kd) on T1R2 and at T1R3 were 0.0017 nM and 0.641 nM, respectively. Also, in the data set on Tg (mpx: EGFP) zebrafish (50 µM·L^−1, with 100 µg·mL^−1 vinorelbine), the “immune enhancement (number of neutrophils)” value was “immune-enhancing effect”.
As for `C[C@@H]1CC[C@@]2(OC1)O[C@H]1C[C@H]3[C@@H]4CC=C5C[C@@H](O)C[C@@H](O)[C@]5(C)[C@H]4CC[C@]3(C)[C@H]1[C@@H]2C` [ruscogenin], the “effect on ISVs” value in data set [1] (setting [2]) is given as “significantly promote ISVs”. Besides, in data set [1], the “dose relation of the ameliorative effect” value was “stronger at medium and high doses”. In addition, the Kd on T1R2 is 52.5 nM; at T1R3, 0.217 nM. For the same compound, the “immune enhancement (number of neutrophils)” value with Tg (mpx: EGFP) zebrafish (100 µM·L^−1, with 100 µg·mL^−1 vinorelbine) is recorded as “immune-enhancing effect”.
Regarding `CCC1=C[C@@H]2CN(C1)Cc1c([nH]c3ccccc13)[C@@](C(=O)OC)(c1cc3c(cc1OC)N(C)[C@H]1[C@@](O)(C(=O)OC)[C@H](OC(C)=O)[C@]4(CC)C=CCN5CC[C@]31[C@@H]54)C2` [vinorelbine, Vinorelbine, reference compound], in the data set with Tg (mpx: EGFP) zebrafish (100 µg·mL^−1, model construction), the “number of neutrophils in the zebrafish tail” value was “significantly reduced”.

The record behind these values is PMC13424379 (Fundamental Research, 2024).
